# Experimental data taken from ChEMBL document CHEMBL4138225, “Development of novel anti-filarial agents using carbamo(dithioperoxo)thioate derivatives” (Eur J Med Chem, 2018).
# Calls of active or inactive are those of the source. The rule behind the calls is not given here.
# Legend:
# Setaria cervi [1] = test: Antifilarial activity against Setaria cervi microfilariae after 24 hrs by MTT assay; assay type: functional
# Procedure, shortened: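 Bovine S. cervi microfilariae incubated with compounds (DMSO-dissolved) in RPMI-1640 + 10% FBS, 5% CO2, 24 h. Worms washed in PBS; ~1×10^3 suspended in 0.3 ml MTT 0.25 mg/ml, 37 °C 2 h in dark. Formazan dissolved in DMSO, absorbance at 595 nm. Percent inhibition computed; LC50 fitted; ≥4 repeats, mean ± SE.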
# Setaria cervi [2] = test: Antifilarial activity against Setaria cervi adult after 24 hrs by MTT assay; assay type: functional, organism-based
# Procedure, shortened: (§1)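 S. cervi mf or adults cultured in RPMI-1640 with 10% FBS, 5% CO2, 24 h with compounds dissolved in DMSO. Worms washed in PBS, ~1×10^3 put in 0.25 mg/ml MTT for 2 h at 37 °C in the dark. Formazan dissolved in DMSO, A595. Percent inhibition computed, LC50 fitted; at least four repeats, mean ± SE.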
# Setaria cervi [3] = test: Antifilarial activity against Setaria cervi oocytes after 24 hrs by MTT assay; assay type: functional, organism-based
# Setaria cervi [4] = test: Antifilarial activity against Setaria cervi microfilariae after 3 hrs by trypan blue exclusion assay; assay type: functional, organism-based
# Procedure, shortened: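 After treatment, the culture was mixed and 100 μL holding parasites moved into fresh medium and put back in the CO2 incubator. Viability read by trypan blue staining, dead worms blue. Viability % = live / total microfilariae.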
# Setaria cervi [5] = test: Antifilarial activity against Setaria cervi adult after 3 hrs by trypan blue exclusion assay; assay type: functional, organism-based
# Setaria cervi [6] = test: Induction of reactive oxygen species generation in Setaria cervi microfilariae at 1 to 10 uM by NBT assay; assay type: functional, organism-based
# Procedure, shortened: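 Treated mf or adults pelleted at 7500 rpm, washed in PBS (50 mM, pH 7.0), then incubated in 2% NBT for 2 h at 37 °C. Washed in PBS and methanol, formazan dissolved in 2M KOH/DMSO for 10–15 min at room temperature, absorbance read at 620 nm.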
# Setaria cervi [7] = test: Induction of chromatin condensation in Setaria cervi microfilariae by Hoechst 33342 staining-based […] microscopic analysis; assay type: functional, organism-based
# Procedure, shortened: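 Treated mf washed in PBS (pH 7.2), fixed in paraformaldehyde and stained 5 min with 1 mg/mL Hoechst 33342. Mounted on poly-L-lysine slides and imaged by fluorescence microscopy at […].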
# Setaria cervi [8] = test: Antifilarial activity against Setaria cervi microfilaria forms after 24 hrs by MTT assay; assay type: functional, organism-based; procedure, shortened: as §1
# Setaria cervi [9] = test: Antifilarial activity against Setaria cervi microfilariae assessed as reduction in worm movement measured every 6 hrs up to 24 hrs by microscopy; assay type: functional, organism-based
# Procedure, shortened: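 About 1×10^5 S. cervi mf per well in RPMI-1640 with 10% FBS at 5% CO2, given a dose series. Motility checked by microscope every 6 h up to 24 h and scored 4 (highly motile) down to 0 (dead). IC50 and MIC calculated from scores; three experiments in triplicate, mean ± SE.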
# Setaria cervi [10] = test: Antifilarial activity against Setaria cervi microfilariae after 3 hrs
SMILES,LC50 (Setaria cervi [1]) [µg/mL],IC50 (Setaria cervi [9]) [µg/mL],MIC (Setaria cervi [9]) [µg/mL],further results
S=C(SSc1cccc2ccccc12)N1CCCCC1,6.49,2.15,0.583,Activity (Setaria cervi [1]): Dose-dependent effect; Activity (Setaria cervi [2]): Dose-dependent effect; Activity (Setaria cervi [3]): Active; Activity (Setaria cervi [4]): Dose-dependent effect; Activity (Setaria cervi [5]): Dose-dependent effect; Activity (Setaria cervi [6]): Active; Activity (Setaria cervi [7]): Active; Activity (Setaria cervi [8]): Active; IC50 (Setaria cervi [10]): 2.15 µg/mL
S=C(SSc1cccc2ccccc12)N1CCOCC1,88.9,22.2,7.41,–
S=C(SSc1ccccn1)N1CCc2ccccc2C1,99.2,24.8,8.26,–
S=C(SSc1ccccn1)N1CCC(Cc2ccccc2)CC1,237,59.1,19.7,–
COc1ccc(SSC(=S)N2CCCC2)cc1,97,24.2,8.08,–
Cc1ccc(SSC(=S)N2CCc3ccccc3C2)cc1,128,32.1,10.7,–
S=C(SSc1ccccn1)N1CCOCC1,191,47.7,15.9,–
Cc1ccc(SSC(=S)N2CCOCC2)cc1,79.6,19.9,6.63,–
S=C(SSc1ncccn1)N1CCC(Cc2ccccc2)CC1,240,59.9,20,–
Cc1ccc(SSC(=S)N2CCCC2)cc1,94.3,23.6,7.86,–
S=C(SSc1cccc2ccccc12)N1CCc2ccccc2C1,131,32.7,10.9,–
